Assay results published in ChEMBL document CHEMBL4665652, “Discovery of novel quinoline sulphonamide derivatives as potent, selective and orally active RORγ inverse agonists” (Bioorg Med Chem Lett, 2019).

What was measured:
[1] = molecular target: T1, Nuclear receptor ROR-gamma (Homo sapiens, UniProt P51449); experiment: Inverse agonist activity at RORgamma in human CD4+ T cells assessed as inhibition of IL17A secretion after 72 hrs by ELISA; format: cell-based, CD4+ve Th
T1 sequence (P51449 whole entry): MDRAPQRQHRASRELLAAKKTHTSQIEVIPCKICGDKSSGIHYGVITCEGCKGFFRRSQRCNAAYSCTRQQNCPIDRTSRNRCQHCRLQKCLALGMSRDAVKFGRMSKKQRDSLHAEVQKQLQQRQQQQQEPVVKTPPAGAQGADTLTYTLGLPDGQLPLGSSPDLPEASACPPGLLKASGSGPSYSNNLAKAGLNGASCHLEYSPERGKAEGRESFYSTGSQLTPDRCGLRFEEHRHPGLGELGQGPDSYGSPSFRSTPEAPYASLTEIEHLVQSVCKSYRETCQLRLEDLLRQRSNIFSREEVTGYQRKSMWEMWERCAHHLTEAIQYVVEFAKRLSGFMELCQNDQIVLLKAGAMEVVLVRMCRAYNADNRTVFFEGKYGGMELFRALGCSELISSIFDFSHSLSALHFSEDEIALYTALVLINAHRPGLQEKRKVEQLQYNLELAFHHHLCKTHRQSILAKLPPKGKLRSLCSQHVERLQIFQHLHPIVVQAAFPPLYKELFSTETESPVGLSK

[2] = molecular target: T1, Nuclear receptor ROR-gamma; experiment: Inverse agonist activity at pSG5GAL4-DBD/LBD fused human RORgamma receptor expressed in COS7 cells co-expressing 5 copies of GAL4 response element after 18 hrs by luciferase reporter gene based assay; format: cell-based
[3] = Stability in human microsomes assessed as unbound intrinsic clearance; format: ADME, Microsome
Outline: (§1)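 Unbound intrinsic clearance measured in human and mouse liver microsomes, expressed in L/h/kg. Values are geometric means of at least two separate runs.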

[4] = Stability in mouse microsomes assessed as unbound intrinsic clearance; format: ADME, Microsome; outline: as §1
Mus musculus = experiment: Immunosuppressive activity in po dosed PLP (139 to 151 residues)-induced experimental autoimmune encephalomyelitis mouse model assessed as incidence of disease administered twice starting from immunization relative to control; format: functional
Outline: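 EAE induced in mice by immunization with proteolipid protein peptide PLP139-151; ascending paralysis develops 10–12 days post-immunization. Compound dosed orally b.i.d. starting from immunization. Disease onset/incidence scored relative to control.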

EC50 [1] [nM]	EC50 [2] [nM]	CL free [3] [mL/min/kg]	CL free [4] [mL/min/kg]	SMILES	Activity (Mus musculus) [%]
930	1080			CCN(c1ccc(C(O)(C(F)(F)F)C(F)(F)F)cc1)S(=O)(=O)c1ccccc1	
3000	1360	33	267	CNC(=O)[C@@H]1CCCN1S(=O)(=O)c1ccc(Cl)c(COc2cccc3c(-n4ccnc4)cc(C)nc23)c1Cl	
1010	100	233	700	CNC(=O)[C@@H]1CCCN1S(=O)(=O)c1ccc(Cl)c(COc2cccc3c(-c4cccnc4)cc(C)nc23)c1Cl	
				CCCCCCCCc1ccc(CCC(N)(CO)CO)cc1 [FINGOLIMOD]	0
		667	1220	CNC(=O)[C@@H]1CCCN1S(=O)(=O)c1ccc(Cl)c(COc2cccc3c(OCc4ccccc4)cc(C(C)C)nc23)c1Cl	
	220	317	933	Cc1cc(C(F)(F)F)c2cccc(OCc3c(Cl)ccc(S(=O)(=O)N4C[C@@H](C)O[C@@H](C)C4)c3Cl)c2n1	
	910	167	867	Cc1cc(C(F)(F)F)c2cccc(OCc3c(Cl)ccc(S(=O)(=O)N4CC[C@@H](N(C)C)C4)c3Cl)c2n1	
770	170	500	1630	CNC(=O)[C@@H]1CCCN1S(=O)(=O)c1ccc(Cl)c(COc2cccc3c(C(F)(F)F)cc(C(C)C)nc23)c1Cl	
830	960	250	1630	Cc1cc(C(F)(F)F)c2cccc(OCc3c(Cl)ccc(S(=O)(=O)N4CCC[C@H]4CO)c3Cl)c2n1	
	520	33	130	CNC(=O)[C@@H]1CCCN1S(=O)(=O)c1ccc(Cl)c(COc2cccc3c(-n4ccnc4)cc(C(C)C)nc23)c1Cl	
	1390	8.3	13	Cc1cc(C(F)(F)F)c2cccc(OCc3c(Cl)ccc(S(=O)(=O)N4CCC[C@H]4C(=O)O)c3Cl)c2n1	
		250	1380	CNC(=O)[C@@H]1CCCN1S(=O)(=O)c1ccc(Cl)c(COc2cccc3c(C(F)(F)F)cc(C)nc23)c1Cl	
		183	733	CNC(=O)[C@@H]1CCCN1S(=O)(=O)c1ccc(Cl)c(COc2cccc3c(-c4ccccn4)cc(C)nc23)c1Cl	
	> 10000	120	917	CNC(=O)[C@@H]1CCCN1S(=O)(=O)c1ccc(Cl)c(COc2cccc3c(-c4nccn4C)cc(C)nc23)c1Cl	
	390	367	1080	Cc1cc(C(F)(F)F)c2cccc(OCc3c(Cl)ccc(S(=O)(=O)N4CCC(CCO)CC4)c3Cl)c2n1	
470	440	167	12600	Cc1cc(C(F)(F)F)c2cccc(OCc3c(Cl)ccc(S(=O)(=O)N4CCC[C@H]4C(N)=O)c3Cl)c2n1	
		233	1000	Cc1cc(C(F)(F)F)c2cccc(OCc3c(Cl)ccc(S(=O)(=O)N4CCCCC4)c3Cl)c2n1	
160	160	450	1620	COC[C@@H]1CCCN1S(=O)(=O)c1ccc(Cl)c(COc2cccc3c(C(F)(F)F)cc(C)nc23)c1Cl	
1390	1510	33	120	CNC(=O)[C@@H]1CCCN1S(=O)(=O)c1ccc(Cl)c(COc2cccc3c(-c4cncn4C)cc(C)nc23)c1Cl	
1830	220	333	633	CNC(=O)[C@@H]1CCCN1S(=O)(=O)c1ccc(Cl)c(COc2cccc3c(-c4ccncc4)cc(C(C)C)nc23)c1Cl	
		233	967	Cc1cc(C(F)(F)F)c2cccc(OCc3c(Cl)ccc(S(=O)(=O)N4CCCC4)c3Cl)c2n1	
	880	467	1820	CNC(=O)[C@@H]1CCCN1S(=O)(=O)c1ccc(Cl)c(COc2cccc3c(OCc4ccccc4)cc(C)nc23)c1Cl	
	760	433	1720	Cc1cc(C(F)(F)F)c2cccc(OCc3c(Cl)ccc(S(=O)(=O)N4CCC(C#N)CC4)c3Cl)c2n1	
3320	170	17	130	CNC(=O)[C@@H]1CCCN1S(=O)(=O)c1ccc(Cl)c(COc2cccc3c(-n4ccnc4)cc(C(F)(F)F)nc23)c1Cl	
		217	550	CNC(=O)[C@@H]1CCCN1S(=O)(=O)c1ccc(Cl)c(COc2cccc3c(-c4ccncc4)cc(C)nc23)c1Cl	
	> 10000	50	767	CNC(=O)[C@@H]1CCCN1S(=O)(=O)c1cccc(COc2cccc3c(C(F)(F)F)cc(C)nc23)c1	
210	350	300	1280	CCc1cc(C(F)(F)F)c2cccc(OCc3c(Cl)ccc(S(=O)(=O)N4CCC[C@H]4C(=O)NC)c3Cl)c2n1	
890	320			CNC(=O)[C@@H]1CCCN1S(=O)(=O)c1ccc(Cl)c(COc2cccc3c(-c4ccccc4)cc(C)nc23)c1Cl	
